The target of assay [1] is T1, Steroid 17-alpha-hydroxylase/17,20 lyase (Homo sapiens, UniProt P05093). The assay is described as follows: Inhibition of C-terminal His-tagged recombinant human CYP17A1delta19H mutant expressed in Escherichia coli DH5alpha assessed as decrease in progesterone hydroxylation preincubated for 3 mins followed by NADPH addition measured after 10 mins in presence of cytochrome p450 reductase by LC-MS/MS method. Put shortly: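 Purified human CYP17A1 (20 pmol) was preincubated with full-length human CPR (80 pmol) for 20 min at rt. […] After 3 min at 37 °C, 1 mM NADPH was added and the reaction ran 10 min before a TCA stop. The 17α-hydroxy product was read by LC-MS/MS.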

The target of the next assay is Steroid 21-hydroxylase (Homo sapiens, UniProt P08686). The experiment in a line: Inhibition of C-terminal His-tagged recombinant human CYP21A2deltaH mutant expressed in Escherichia coli DH5alpha assessed as decrease in progesterone hydroxylation preincubated for 3 mins followed by NADPH addition measured after 8 mins in presence of cytochrome p450 reductase by LC-MS/MS method.

The species named for another assay is Homo sapiens. The experiment in a line: Selectivity ratio of IC50 for C-terminal His-tagged recombinant human CYP21A2deltaH mutant to IC50 for C-terminal His-tagged recombinant human CYP17A1delta19H mutant.
The target in assay [2] is T1, Steroid 17-alpha-hydroxylase/17,20 lyase. The experiment in a line: Inhibition of C-terminal His-tagged recombinant human CYP17A1delta19H mutant expressed in Escherichia coli JM109 cells assessed as decrease in progesterone hydroxylation in presence of cytochrome P450 reductase […].

Steroid 21-hydroxylase, sequence (P08686 whole entry, looked up, stated change not applied): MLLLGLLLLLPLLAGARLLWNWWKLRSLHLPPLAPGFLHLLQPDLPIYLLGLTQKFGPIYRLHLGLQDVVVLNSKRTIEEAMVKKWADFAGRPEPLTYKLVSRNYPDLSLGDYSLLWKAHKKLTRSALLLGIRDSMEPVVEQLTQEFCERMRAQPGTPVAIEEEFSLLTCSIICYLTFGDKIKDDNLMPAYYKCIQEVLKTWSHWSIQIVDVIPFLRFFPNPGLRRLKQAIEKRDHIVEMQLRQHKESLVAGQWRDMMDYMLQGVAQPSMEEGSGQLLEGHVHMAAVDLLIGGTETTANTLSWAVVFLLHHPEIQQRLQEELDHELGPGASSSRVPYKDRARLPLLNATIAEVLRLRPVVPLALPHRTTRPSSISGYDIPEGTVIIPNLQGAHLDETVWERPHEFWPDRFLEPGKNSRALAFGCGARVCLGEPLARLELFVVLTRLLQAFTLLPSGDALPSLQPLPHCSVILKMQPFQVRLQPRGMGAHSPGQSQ
T1 sequence (P05093 whole entry, looked up): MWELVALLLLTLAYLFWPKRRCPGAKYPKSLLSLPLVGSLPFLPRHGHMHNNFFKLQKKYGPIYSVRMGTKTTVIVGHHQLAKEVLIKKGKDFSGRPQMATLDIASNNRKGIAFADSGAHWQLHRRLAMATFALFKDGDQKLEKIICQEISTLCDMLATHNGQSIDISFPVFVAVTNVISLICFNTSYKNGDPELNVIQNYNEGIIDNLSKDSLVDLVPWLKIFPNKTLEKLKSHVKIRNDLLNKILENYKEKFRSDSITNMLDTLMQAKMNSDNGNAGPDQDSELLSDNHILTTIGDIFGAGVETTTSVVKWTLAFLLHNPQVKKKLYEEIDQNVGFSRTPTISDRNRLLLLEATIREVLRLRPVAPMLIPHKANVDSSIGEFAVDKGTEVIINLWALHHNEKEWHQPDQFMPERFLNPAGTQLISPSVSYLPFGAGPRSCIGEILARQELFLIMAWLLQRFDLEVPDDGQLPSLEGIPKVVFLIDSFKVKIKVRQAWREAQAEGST

As for `C[C@]12CC[C@H](O)CC1=C(C#N)C[C@@H]1[C@@H]2CC[C@]2(C)C(c3cccnc3)=CC[C@@H]12`, the IC50 in assay [1] stood at 0.0155 µM.

As for `C[C@]12CC[C@H](O)CC1=CC[C@@H]1[C@@H]2CC[C@]2(C)C(c3ccccc3)=CC[C@@H]12`, the values for the IC50 (in assay [1]; at Steroid 21-hydroxylase) were above 20 µM and at least 0.7 µM, respectively.

`C[C@]12CC[C@H](O)C[C@@H]1NC(=O)C[C@@H]1[C@@H]2CC[C@]2(C)C(c3cccnc3)=CC[C@@H]12`: the Ratio IC50 in the assay filed under Homo sapiens was found to be 16. The values for the IC50 (in assay [1]; at Steroid 21-hydroxylase) were 0.23 µM and 3.6 µM, respectively.

Take `C[C@]12CCC(=O)C=C1CC[C@@H]1[C@@H]2CC[C@]2(C)C(c3cccnc3)=CC[C@@H]12`: the IC50 in assay [1] came out at 0.00613 µM; on Steroid 21-hydroxylase it was 0.0007 µM.

Regarding `C[C@]12CC[C@H](O)C[C@@H]1C(=O)C[C@@H]1[C@@H]2CC[C@]2(C)C(c3cccnc3)=CC[C@@H]12`, the Ratio IC50 in the assay filed under Homo sapiens was 35. Also, the values for the IC50 (in assay [1]; at Steroid 21-hydroxylase) were 0.0124 µM and 0.44 µM, respectively.

For `C[C@]12CC[C@H](O)CC1=C(C(N)=O)C[C@@H]1[C@@H]2CC[C@]2(C)C(c3cccnc3)=CC[C@@H]12`, the Ratio IC50 in the assay filed under Homo sapiens amounted to 29. Moreover, the IC50 in assay [1] worked out at 0.0228 µM; at Steroid 21-hydroxylase, 0.673 µM.

For `C[C@]12CC[C@H](O)CC1=CC[C@@H]1[C@@H]2CC[C@]2(C)C(c3cccnc3)=CC[C@@H]12` [ABIRATERONE], the IC50 in assay [1] is 0.00494 µM; in assay [2] it was 0.0094 to 0.092 µM.

With `C[C@]12CC[C@H](O)CC1=CC[C@@H]1[C@@H]2CC[C@]2(C)C(n3cnc4ccccc43)=CC[C@@H]12` [GALETERONE], in assay [1], the IC50 is 0.0281 µM.

On to `C[C@]12CC[C@H](O)C[C@@H]1[C@@H](O)C[C@@H]1[C@@H]2CC[C@]2(C)C(c3cccnc3)=CC[C@@H]12`, for which the Ratio IC50 in the assay listed under Homo sapiens was 33. The IC50 in assay [1] came to 0.0072 µM; at Steroid 21-hydroxylase it was 0.234 µM.

Values taken from ChEMBL document CHEMBL4184341, “Structure-Based Design of Inhibitors with Improved Selectivity for Steroidogenic Cytochrome P450 17A1 over Cytochrome P450 21A2” (J Med Chem, 2018).
